# Bioassay records deposited in PubChem by several laboratories.
# Hits are enriched below; roughly 2.8% of the tested compounds scored in any of these assays.
# EP2 antag: blocks the human prostaglandin E2 receptor EP2. AID 1422. inhibition, % at 25 µM. C6 glioma cells expressing human EP2, cAMP TR-FRET; cells stimulated with saturating PGE2. 260,000 compounds, 0.52% hits;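 active = percent inhibition above 40 after rounding to a whole number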;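 also: rat C6 glioma host cells with rolipram phosphodiesterase inhibitor present; the protocol text gives 20 µM as final concentration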
# Target sequence (P43116 whole entry, looked up): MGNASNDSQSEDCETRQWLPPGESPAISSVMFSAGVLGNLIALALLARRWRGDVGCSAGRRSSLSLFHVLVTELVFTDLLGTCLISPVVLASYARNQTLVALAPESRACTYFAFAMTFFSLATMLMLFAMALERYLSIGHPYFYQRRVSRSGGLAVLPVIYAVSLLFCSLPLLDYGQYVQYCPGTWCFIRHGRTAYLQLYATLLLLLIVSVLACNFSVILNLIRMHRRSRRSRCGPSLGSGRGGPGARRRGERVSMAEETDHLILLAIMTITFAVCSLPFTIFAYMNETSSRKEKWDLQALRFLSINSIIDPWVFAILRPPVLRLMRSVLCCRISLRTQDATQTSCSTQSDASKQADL
# NPY1 pot ag: potentiates or activates human NPY-Y1 receptor; P25929; NPY-Y1 expressing cells, potentiator/agonist activation; activation, % at 3.6 µM; 220,000 compounds, 0.37% hits; AID 1304; in the data active = activation above about 33%, passing the limit was not always enough;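 also: cells stimulated with NPY at EC10 then isoproterenol at EC100; 0% = low agonist plus stimulus and 100% = saturating agonist plus stimulus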
# NPY-Y2 antag: blocks the human neuropeptide Y Y2 receptor; inhibition, % at 2.7 µM; NPY-Y2 expressing cells, antagonist mode; 140,000 compounds, 0.99% hits; P49146; AID 793;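 also: 0% = vehicle with agonist challenge and 100% = reference antagonist with challenge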
# NPY2 pot ag: potentiators or agonists of human neuropeptide Y receptor Y2; activation, % at 3.6 µM; cells expressing NPY-Y2, potentiator/agonist read-out; P49146; 220,000 compounds, 0.45% hits; in the data active = activation above about 27%;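 also: cells stimulated with NPY near EC25 plus isoproterenol at EC100; 0% = vehicle plus submaximal agonist and 100% = vehicle plus saturating agonist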
# NPY Y1 blocker: NPY-Y1 (human) receptor antagonism | AID 1040 | P25929 | inhibition, % at 3.6 µM | HEK293-CNG Y1 cells, membrane potential fluorescence; NPY at EC95, then isoproterenol | 200,000 compounds, 1% hits;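 active = inhibition above the campaign mean inhibition of all tested compounds plus 3 SD, cut at about 20% in these data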;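 also: 0% = DMSO wells given NPY plus isoproterenol and 100% = isoproterenol alone without NPY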
#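 Material: Y1- and CNG-channel-expressing HEK293 cells / Probe or stimulus: NPY 25 nM then isoproterenol 1 µM plus Ro 20-1724 25 µM / Doses: 3.6 µM single dose, DMSO 0.4% / Schedule: compound incubation 1 h at room temperature, readout 45 min post-stimulation / Signal: membrane potential fluorescence / Benchmarks: isoproterenol-only wells as full block versus NPY-plus-isoproterenol wells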
# EP2 mod: EP2 receptor (human) modulation | P43116 | EP2-expressing cells, cAMP HTRF FRET, PGE2 co-stimulation | induction, % at 25 µM | 260,000 compounds, 0.83% hits;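 active = compounds whose cAMP rise, as percent of the full-agonist control response, exceeds 60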;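 also: rat C6 glioma line stably carrying human EP2 under a CMV promoter; the protocol text gives 20 µM as final concentration; 100% = response of wells given 1 µM PGE2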
# EP2 cAMP induct: EP2 receptor cAMP induction, counter-screens negative | shares compounds with EP2 mod | C6 glioma EP2 cells, cAMP HTRF induction; plus low (about EC15) PGE2 agonist | calls only at 20 µM (by protocol) | 1,300 compounds, 47% hits;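 active = cAMP induction above 50% in the main assay while under 30% in all four parallel counter assays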;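 also: rat C6 glioma cells stably expressing human EP2 receptor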
# NPY1 antag conf: confirmation of human neuropeptide Y receptor Y1 antagonists; shares compounds with NPY Y1 blocker; 1,200 compounds, 21% hits; inhibition, % at 3.6 µM; HEK293-CNG NPY-Y1, membrane potential fluorescence, cAMP; NPY challenge against isoproterenol-raised cAMP; AID 1254; in the data active = inhibition above about 20%;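 also: 0% = vehicle with agonist plus stimulus and 100% = stimulus alone without agonist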
# NPY2 antag ctr: counter-screen for NPY-Y1 antagonists: human NPY-Y2 antagonism | inhibition, % at 3.6 µM | AID 1255 | shares compounds with NPY Y1 blocker | 1,200 compounds, 28% hits | HEK293 NPY-Y2 CNG membrane potential fluorescence; cells given NPY, then isoproterenol;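 also: 0% = DMSO with agonist challenge and 100% = reference antagonist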
# Active calls of the source: *; i = inactive; x = no result given; + = active, no number. Rule as the data show it, unless noted: active = inhibition above about 17%; inactive = the rest.
SMILES,EP2 antag,NPY1 pot ag,NPY-Y2 antag,NPY2 pot ag,NPY Y1 blocker,EP2 mod,EP2 cAMP induct,NPY1 antag conf,NPY2 antag ctr
COCCCN[C@@H]1CCN(Cc2ccccc2F)C[C@H]1O,7,x,x,x,x,-3,x,x,x
CCOc1ccc(C2=Nn3c(nnc3-c3ccccc3OC)SC2)cc1,7,-23,6,-31,26*,74*,+,7,27*
CSc1cc(-c2ccccc2)n(Cc2ccc(Cl)cc2Cl)c(=O)c1C#N,9,-13,2,-11,24*,22,x,0,2
CCC(=O)Oc1ccc(C(CC)C(CC)c2ccc(OC(=O)CC)cc2)cc1 (centres undefined),9,-14,3,8,4,69*,+,x,x
CN(C)c1ccc(NC(=O)CN2CCC(O)(c3ccccn3)CC2)cc1,x,x,x,x,x,-14,x,x,x
CN(C)c1ccnc(SCc2ccccc2Cl)c1C#N,8,-93,8,-43,28*,26,x,16,29*
CCOC(=O)c1c(/N=C/C2C(=O)CCCC2=O)sc2c1CCCC2,3,-5,x,9,2,52,i,x,x
COC(=O)C1=C(C)NC2=C(C(=O)CCC2)C1c1cccs1 (centres undefined),2,13,0,-2,1,1,x,x,x
O=C(Cn1c(=O)n(Cc2cccs2)c2ncccc21)N1CCCC1,x,x,x,x,x,-1,x,x,x
O=C1c2cccc3c(N4CCCCC4)ccc(c23)C(=O)N1c1ccc(O)cc1,9,-21,x,-18,22*,50,x,15,20*
CCOC(=O)CN(C(=O)CSc1nnc(Cc2ccccc2)n1-c1ccc(C)cc1)c1ccccc1,11,9,3,-2,6,50,i,x,x
CCOC(=O)c1c(NC(C)=O)sc2c(OCC(O)CN(CC)CC)c(Br)ccc12 (centres undefined),4,-181,x,-82,80*,-50,x,104*,117*
CC1CCCC(C)N1C(=O)CSc1nnc2c3ccccc3nc(C(C)(C)C)n12 (centres undefined),12,x,x,x,x,2,x,x,x
O=C(O)CSc1ccc2ccccc2n1,14,-29,10,-23,20*,67*,i,5,11
O=C(Nc1ccccc1-c1ccccc1)c1ccc(Br)o1,8,-62,8,-39,20,57,i,x,x
CC(C)NC[C@@H](O)COc1ccc(CC(N)=O)cc1,11,x,x,x,x,8,x,x,x
Cc1ccc(CSc2nc3ccccc3cc2C=O)cc1,10,2,-2,-3,23*,71*,i,1,6
Cc1cc(C)c(C#N)c(SCC(=O)c2cccs2)n1,0,6,5,6,2,-14,x,x,x
CC(=O)COC(=O)c1cc(-c2ccc(C)cc2)nc2ccccc12,12,-11,x,-4,2,-47,x,x,x
Cc1ccc(-c2nnc(N3CCC(C)CC3)c3ccccc23)cc1,8,-3,x,-3,29*,74*,i,12,7
